From ChEMBL document CHEMBL1136527, “Antifungal activity of a Candida albicans GGTase I inhibitor-alanine conjugate. Inhibition of Rho1p prenylation in C. albicans” (Bioorg Med Chem Lett, 2003) come the findings set out here.

In experiment [1] the test system is Candida albicans. Kind of experiment: Inhibitory of Candida albicans. Format: functional. Summed up: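 MIC against C. albicans SC5314 in YNBGlc medium: yeast nitrogen base without amino acids, supplemented with histidine, methionine, tryptophan, glutamine and 2% glucose.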
In experiment [2] the test system is Candida albicans. The experiment in a line: Inhibition of Candida albicans after addition of amino acids at 1 mM. Format: functional. Summed up: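 MIC against C. albicans SC5314 in YNBGlc medium (YNB without amino acids plus histidine, methionine, tryptophan, glutamine, 2% glucose), further supplemented with an amino acid mixture at 1mM final, to compete for permease uptake.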

For experiment [3], the system named is Candida albicans. Kind of experiment: Fungicidal activity against Candida albicans. Format: functional.
Experiment [4] has as its target Protein farnesyltransferase (Candida albicans). The experiment in a line: Inhibition of Candida albicans Farnesyltransferase.
In experiment [5] the target is Geranylgeranyl transferase type I (Candida albicans). The experiment in a line: Inhibition of Candida albicans Geranylgeranyl transferase type I.

In brackets after ≈: the same amount, converted by molar mass. A value given as a limit tells only on which side of the number the result lay.

A word on the MIC: it is the lowest concentration found to suppress growth. Low readings indicate greater potency, high ones weaker potency. As a reminder, the MFC is the lowest tested concentration that kills the fungus rather than only halting it. The low end stands for more potent killing, the high end for less potent killing. Broadly, the IC50 is the midpoint of a concentration-inhibition curve. On to `CC(C)C[C@H](NC(=O)C1(c2ccccc2)CCN(C(=O)[C@@H](N)CS)CC1)C(=O)N[C@@H](C)C(=O)O`, for which the minimum inhibitory concentration (MIC) against Candida albicans [1] is 1 µg/mL (≈ 2.03 µM); with Candida albicans [2] it was more than 64 µg/mL. The same molecule gave a minimum fungicidal concentration (MFC) against Candida albicans [3] of 2 µg/mL (≈ 4.06 µM). The IC50 worked out at 3000 nM in experiment [4] and 10 nM in experiment [5].

For the molecule `CC(C)C[C@H](NC(=O)C1(c2ccccc2)CCN(C(=O)[C@@H](N)CS)CC1)C(=O)O`, the minimal inhibitory concentration (MIC) against Candida albicans [1] was more than 128 µg/mL. Further, the MFC with Candida albicans [3] was more than 128 µg/mL. Further, the IC50 in experiment [4] is 200 nM; in experiment [5], less than 5 nM.

Consider `COC(=O)[C@H](CC(C)C)NC(=O)C1(c2ccccc2)CCN(C(=O)[C@@H](N)CS)CC1`, for which, in the experiment with Candida albicans [1], the MIC was more than 128 µg/mL. Further, the MFC against Candida albicans [3] was more than 128 µg/mL. This molecule also came in with a concentration for half-maximal inhibition (IC50) in experiment [5] of 5 nM.
